# Source: the EternaBench riboswitch data
# Tested on: MS2 coat protein
# Experiment: apparent Kd, MS2 coat protein; higher = weaker binding; RNA-MaP array
# Procedure, shortened: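 RNA designs were transcribed from sequenced DNA templates on an Illumina sequencing chip and then incubated at room temperature with fluorescently labeled MS2 coat protein at 1.5 nM to 3 μM, with or without input ligand, in Tris-HCl pH 7.5 buffer containing KCl, MgCl2, BSA, DTT, tRNA and Tween20. Incubation lasted 0.8–1.5 h at the lowest protein concentrations and 10–20 min at the highest. Apparent Kd is the median of binding-curve fits made for each cluster. Designs measured on fewer than 10 clusters were excluded.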
# [1] = designed as: OFF switch for flavin mononucleotide, no ligand
# [2] = ligand present: flavin mononucleotide, designed as: OFF switch for flavin mononucleotide
# [3] = designed as: OFF switch for theophylline, no ligand
# [4] = ligand present: theophylline, designed as: OFF switch for theophylline
# [5] = designed as: ON switch for flavin mononucleotide, no ligand
# [6] = ligand present: flavin mononucleotide, designed as: ON switch for flavin mononucleotide
Sequence,apparent Kd [1] [nM],apparent Kd [2] [nM],apparent Kd [5] [nM],apparent Kd [6] [nM],other results
AAAAUUCUAGUGAGGAUAUGGUACGUUGUAGUAAGCCAGAAGGCACAUGAGGAUCACCCAUGUAUAAUGGACGA,31.1,148,,,
AAACAAGUAGGAUAUACAUGAGGAUCACCCAUGUAUUGUGAGGAUAGUACUGUACCAUGUAGAAGGACUCCGGA,10.7,9.12,,,
AAAGAUUCCUGAACGCCGCAUACCGAUGAUACCAGCCAACGGAAAGGCCCUUGGCAGCAUUAAACAUGAGGAUCACCCAUGUCUA,,,,,apparent Kd [3]: 11.8 nM; apparent Kd [4]: 13.9 nM
AAGACGGUUCAGAAGGUCUCUAAGCAGGUUACAGAAGGAUAUGAUGCGGACACAUGAGGAUCACCCAUGUUCUAGGGUACCCUA,,,22.1,19,
AAUAAGAAAGGAUAUACAGAGGAUAAACUAAUAAAUAAAGGACAUGAGGAUCACCCAUGUAGAAGGUUCAAAAU,11.9,11.7,,,
AAUAUUAACGUCAGGAUAUGCCAUUCCCGUUGGCGGCAGAAGGGACAUGAGGAUCACCCAUGUGAAAACGUCAC,16.9,25.6,,,
AAUGGACGAGGAUAUACAUGAGGAUCACCCAUGUCACAGUGGGCUCACCGUUCGGGUAGUAGAAGGCGUUUCUA,107,282,,,
AAUGUACAUGAGGAUCACCCAUGUCGUCUACUUAGAGGAUAUGAUUGGUUACCCAGCUGAUCAGAAGGCUACCGUC,,,14.1,11.9,
ACCAGUAAAUAGCAAUCACAUGAGGAUCACCCAUGUACUGACAAGGAUAUAGUCUAAGAAUAGUGCUAGAAGGUGUUUCCCUAA,,,168,101,
ACCCUCUAUGAGAAGGAGAGCUUCGCUAGUUAUCUAGGAUAUCACGGAGGACCACUGACACUCCGACAUGAGGAUCACCCAUGU,,,16.5,13.9,
ACCGAGGCAAUGGAUACCAGUGCGCCACAAUCGUGCUUCAACAUGAGGAUCACCCAUGUGCACCCUUGGCAGCCAACGGGCUCAU,,,,,apparent Kd [3]: 21.9 nM; apparent Kd [4]: 19.9 nM
ACCUGGCGGCAGAAGGCCCGCGAUUAACGUAAGGGAGGAUAUGCAUUGUGCGGUGGGACAUGAGGAUCACCCAUGUGCAGCCAG,672,409,,,
AGACAUGAGGAUCACCCAUGUUUGUGUAUCUGACCGCGCACUAGAAGGGAUUGGACAACUUACUAUCAGGAUAUAGACAACGGU,,,8.4,6.95,
AGAUUUUGCCAAGGAUAUUCGAUGCAUCAUGACAUGAGGAUCACCCAUGUAUAACGACUUGGGCUGAAGAAGGUGGACCAAGCU,11.8,12,,,
AGCAUCGCAGGAUAUACAUGAGGAUCACCCAUGUAAAAUAACAAACUUGAACCUGCAAGUAGAAGGGCGUAACG,8.31,7.87,,,
AGCCUGGAAGCAGGAUAUGGGAUACAUGAGGAUCACCCAUGUAAGAUAAUAGGGCAACGAAGAAGCCAGAAGGGCUCGAGGUAA,,,16.2,13.1,
AGCUCGACUCGCAGCUGGAUGCCCGCUUGCCGAGGACCGGUACGGCCGCCACUCGUCACUCGACAUGAGGAUCACCCAUGUGAUA,,,,,"apparent Kd (designed as: OFF switch for tryptophan, no ligand): 88.3 nM; apparent Kd (ligand present: tryptophan, designed as: OFF switch for tryptophan): 45.6 nM"
AGGUCGAAACUAGGAUAUCUUCACUAUGUCAGAAGAGAAGGAGUAGAGCAUGACAGUGAUAGUACAUGAGGAUCACCCAUGUUA,18.8,15.7,,,
AGGUGCAUCAAGAAGGAUGACAUGAGGAUCACCCAUGUACAAAAGGCGCGAUUUACAAAUCGUACAUAGGAUAUUGUGCAUGUU,,,71.2,24.6,
AGUACAAUAUUAGGAUAUUGACAAAACAUGAGGAUCACCCAUGUAAGGCAAGUGCAAGGGAGAGUCAAGAAGGAAAACUGAGUU,,,38.4,30,
AGUGCUACGUGUAAUCAAAGAGAACCAGAUACCAGAUUAGCAUACAUCCCUUGGCAGCUGCAUACAUGAGGAUCACCCAUGUCAG,,,,,apparent Kd [3]: 37.2 nM; apparent Kd [4]: 39.1 nM
AGUGGGUAUGGGCAGGAUAUACGUCGGGCGACAUGAGGAUCACCCAUGUUGGGCGGUGAAGUUGAGUAGAAGGGCCUCCGCCCGAA,,,54.6,12.1,
AGUGUAUACAAGAAGGAACAUGGACUAGGAUUGUUAGGAUAUUGCAUAAACAUGAGGAUCACCCAUGUGCGACACGCCCACAUC,,,35.4,21.7,
AUAAAACUAAUACAUGAGGAUCACCCAUGUGAAACACAUACGAGAAGGGCGACAGUCUCAUACACGCAGGAUAUCGGCUAAACG,,,10.8,9.95,
AUAACACAUGAGGAUCACCCAUGUAAGGAUACCAGUUUCUGAUUAAACCCUUGGCAGCCUAGAGAUAGUCAUGUAAUAACGGCGA,,,,,"apparent Kd (designed as: ON switch for theophylline, no ligand): 11.9 nM; apparent Kd (ligand present: theophylline, designed as: ON switch for theophylline): 19 nM"
AUACCAACGGUCAGGAUAUAGGUAACAAGGAAAGACUAGAAGGGACAUGAGGAUCACCCAUGUUUUAACAUGAU,7.28,6.89,,,
